FXN GAA850 act: increases GAA850 frataxin promoter reporter activity | HEK293 lucGAA850 FXN promoter luciferase reporter, 24 h; percent of 10 µM SAHA response | activation, % at 6 µM | 360,000 tested, 0.56% active | AID 540364;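 active = activation above the average of all compounds screened plus 3 SD, cutoff fixed separately per campaign, cut at about 7.5% in these data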;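 also: 0% = DMSO wells and 100% = 10 µM SAHA wells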
NR2E3 ag-1: human photoreceptor-specific nuclear receptor agonism. Q9Y5X4. CHO-S Gal4-NCOR/VP16-NR2E3 two-hybrid, luciferase. inhibition of corepressor binding, % at 3.98 µM. 360,000 tested, 0.35% active. AID 602229;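 active = inhibition above the mean of all tested compounds plus 3 SD, cut at about 70% in these data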;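 also: 0% = DMSO with NR2E3 transfected cells and 100% = cells lacking NR2E3 construct; higher means lower luciferase signal from less NR2E3 corepressor binding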
Target sequence (Q9Y5X4 whole entry, looked up, the tested form may be a part): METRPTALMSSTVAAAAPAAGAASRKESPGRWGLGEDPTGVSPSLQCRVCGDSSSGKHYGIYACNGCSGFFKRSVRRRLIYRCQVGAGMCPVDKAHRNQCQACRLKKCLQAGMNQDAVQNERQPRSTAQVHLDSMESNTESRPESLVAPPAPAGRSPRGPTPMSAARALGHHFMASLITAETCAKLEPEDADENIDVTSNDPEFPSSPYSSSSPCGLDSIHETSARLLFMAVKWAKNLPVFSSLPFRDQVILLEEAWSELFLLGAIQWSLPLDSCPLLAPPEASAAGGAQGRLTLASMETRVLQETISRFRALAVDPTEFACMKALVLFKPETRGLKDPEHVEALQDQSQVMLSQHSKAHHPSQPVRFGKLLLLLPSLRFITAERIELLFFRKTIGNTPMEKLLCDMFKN
Myeloid diff 2: promotes myeloid progenitor differentiation | ER-HoxA9 myeloid progenitors, lysozyme-GFP differentiation, flow cytometry | calls only at 10 µM | 360,000 tested, 1% active;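 active = normalized GFP-positive differentiation at or above the plate's own cutoff, the solvent-only control mean plus 3 SD; inconclusive = no clear call, values can overlap the other calls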;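 also: cells exposed to compound for four days before flow analysis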
NR2E3 ag-2: agonists of human nuclear receptor NR2E3 | inhibition of corepressor binding, % at 4.78 µM | AID 2300 | Q9Y5X4 | GST-NR2E3/biotin-RetCOR TR-FRET, 1536-well | 320,000 tested, 0.12% active;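 active = percent inhibition above the cutoff of mean plus 3 SD of all tested compounds, set per screening campaign, cut at about 20% in these data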;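 also: 0% = DMSO wells and 100% = biotin wells as full block of FRET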
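system = GST-tagged NR2E3 plus biotinylated RetCOR corepressor | input = 1.35 nM GST-NR2E3 | also added = 7 nM biotin-RetCOR | schedule = 5 h incubation at 4 °C | measured by = TR-FRET with europium anti-GST and streptavidin-D2, 340 nm excitation | read-out = percent loss of FRET ratio relative to control wells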
T cell HTS: modulates CD8 T cell binding to vesicles; 2C CD8+ T cell-vesicle binding, flow cytometry; hits give low values; response (vesicle binding), % at 7 µM; 330,000 tested, 0.068% active; AID 2052;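 active = response, share of CD8 T cells binding vesicles, and their 90th percentile fluorescence all below set limits, cut at about 80% in these data, passing the limit was not always enough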;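 also: values below 100% mean blocked vesicle binding to the CD8+ T cells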
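Material: murine 2C transgenic CD8+ T lymphocytes / Also added: QL9-peptide-loaded Drosophila micro-vesicles bearing Ld, ICAM-1 and B7-1 / Schedule: binding step 1.5 h, 37 °C, antibody labelling 20 min, ice / Signal: flow cytometry, PE anti-B7-1 (FL2) versus Alexa647 anti-CD8 (FL8), PFA-fixed / Evaluation: percent CD8+ FL2 mean versus row control / Benchmarks: naked versus QL9-loaded vesicles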
Myeloid diff: myeloid differentiation induction; shares compounds with Myeloid diff 2; AID 651706; ER-HoxA9 myeloid progenitors, GFP/Mac1 double-positive flow; calls only; 2,300 tested, 2% active;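 active = share of green or green-and-red cells above 9 and 9% in run 1 or 4 and 3% in run 2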
GFP autofluor: counter-screen for myeloid differentiation promoters: compound fluorescence. 2,300 tested, 7.4% active. fluorescence response, % (concentration not given with the values). AID 651707. ER-HoxA9 myeloid progenitors, no estrogen, GFP autofluorescence flow cytometry; vehicle wells 0%, positive control 100%. shares compounds with Myeloid diff 2;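 active = over 5% cells positive for green fluorescent reporter, or over 2% positive for both it and APC stain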;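 also: range taken on the double positive population between DMSO and positive control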
The depositor's hits bear a star; i = inactive; ? = inconclusive; . = not tested or not shown; + = active, no number. This is a sample that favours compounds with a hit; in the whole collection about 2% have one here.

SMILES | FXN GAA850 act | NR2E3 ag-1 | Myeloid diff 2 | NR2E3 ag-2 | T cell HTS | Myeloid diff | GFP autofluor
Oc1ccc(C[C@@H]2CNCCN2CC2CCCCC2)cc1 | 1.8 | 0.8 | i | 3.7 | 613.4 | . | .
COc1ccc(CC(=O)NNC(=O)c2ccc(SCc3cc(F)ccc3F)c([N+](=O)[O-])c2)cc1 | 0.3 | 16.3 | i | -0.6 | 309.7 | i | 0.0
C[C@H](NC(=O)C[C@@H]1C=C[C@@H](NC(=O)CN2CCOCC2)[C@@H](CO)O1)c1ccccc1 | . | . | i | . | . | . | .
CC(Sc1nn(-c2ccccc2)c(=S)s1)C(=O)NCC1CCCO1 (configuration not stated) | -1.1 | 11.4 | i | 5.0 | 268.4 | i | 0.5
CC(C)c1ccc(CC(=O)N2CCC2(C)C(=O)NS(=O)(=O)c2cccc(C#N)c2)cc1 (configuration not stated) | 0.6 | -6.7 | i | . | . | . | .
CCOC(=O)Cc1csc(NS(C)(=O)=O)n1 | 2.9 | -1.4 | i | 0.3 | 526.3 | i | 0.0
O=C(O)CCC(=O)NN1C(=O)c2ccccc2NC1c1ccco1 (configuration not stated) | -0.9 | -20.7 | i | 2.6 | 472.0 | . | .
CCn1cc(C(=O)NN)c(=O)c2cc(F)c(NC3CCCCC3)cc21 | -1.0 | -11.3 | i | . | . | i | 0.6
CN1CCN(c2ccc(Cl)cc2NC(=O)c2ccc(S(=O)(=O)N(C)C)cc2)CC1 | 0.5 | 11.8 | i | 4.4 | 199.8 | . | .
C[C@@H]1CN([C@@H](C)CO)S(=O)(=O)c2ccc(Br)cc2O[C@H]1CN(C)C(=O)CN(C)C | 0.4 | -12.4 | + | . | . | i | 0.0
COC(=O)CSc1nnc(CNc2ccc(OC)cc2)n1C | -0.4 | -9.2 | + | -1.8 | 313.9 | i | 0.3
N#C/C(=C\c1cc(Cl)cc(Cl)c1O)C(=O)NC1CCCCC1 | -0.7 | 5.6 | i | 0.0 | 207.7 | i | 0.3
CC1(C)SC2C(C(=O)O)N=C(Cc3ccccc3)N2C1C(=O)O (configuration not stated) | 0.7 | 7.6 | i | . | . | . | .
CCOc1ccc(N(CC(=O)Nc2ccc(C)c(C)c2)S(C)(=O)=O)cc1 | 3.8 | -83.3 | i | 5.9 | 230.1 | . | .
O=C1NC[C@@H](CCCCN2C[C@H](Cc3ccccc3)N(CCc3ccc(O)cc3)C(=O)C2=O)N(Cc2ccccc2)C1=O | . | -10.3 | i | . | . | . | .
Nc1nc(-c2ccc(Oc3ccccc3)cc2)c(CC(=O)O)s1 | 0.9 | -19.5 | i | . | 189.3 | i | 0.0
CCOC(=O)[C@]12CCC=C1N(CCC1=CCCCC1)C(=O)[C@H](CC(=O)N1CCCCC1)C2 | . | -2.5 | i | . | . | . | .
CC(/C=N/NC(=O)CSc1nc(C)cc(C)n1)=C\c1ccccc1 | -2.8 | 17.3 | i | -7.0 | 360.6 | . | .
NC(=O)C[n+]1cccc2ccccc21 | 2.6 | -4.7 | i | -4.9 | 225.4 | . | .
COc1ccc(-n2c(N)c(C(=O)NCC3CCCO3)sc2=S)cc1 (configuration not stated) | 1.5 | -9.6 | + | 5.8 | 334.5 | i | 0.0
CC[N+]1(CC)CC2=Cc3c(ccc4ccccc34)CC2C1 (configuration not stated) | 0.0 | -15.0 | + | 3.7 | 273.3 | i | 0.3
C=CCOc1ccc(C2C(C(=O)c3ccco3)=C(O)C(=O)N2Cc2cccnc2)cc1 (configuration not stated) | 1.4 | -52.4 | i | 5.2 | 242.4 | i | 12.7*
CC(=O)c1c(C)n(CC(=O)NCc2ccc3c(c2)OCO3)c2ccccc12 | -1.2 | 37.6 | + | -0.6 | 157.6 | i | 97.7*
COc1cccc(OCCn2cc(C(=O)c3ccco3)c3ccccc32)c1 | -0.2 | -30.8 | i | 3.1 | 352.4 | . | .
CCN(CC)S(=O)(=O)c1cccc(NC(=O)CNc2cccc(S(=O)(=O)N3CCOCC3)c2)c1 | -4.7 | 8.5 | . | 0.7 | 162.3 | . | .
COCCCn1c(SCC(=O)OC2CCCCC2)nnc1-c1cccs1 | 0.9 | 16.2 | i | -0.2 | 345.5 | i | 0.0

High-throughput results (PubChem)
